Tested on: HEK-293T
Assay: Multiplex assay against HEK293T;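 for Population Tubulin-Different-Phenotype (%): share of the cells with healthy nuclei that show this phenotype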
Assay type: toxicity, cell-based
Details: human
In short: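 Values for tubulin, mitochondrial-mass and membrane-permeability phenotypes are per cents of cells with healthy nuclei. These cells were identified by CellPathfinder machine-learning gating of live cells that had been stained at seeding with Hoechst33342, BioTracker Green Microtubule Cytoskeleton Dye, MitoTracker Red and Annexin V Alexa Fluor 680 and imaged on a CQ1 microscope at 37°C and 5% CO2 after compound addition. The gating first set Hoechst high-intensity objects apart from normal cells, then split normal cells into healthy, pyknosed or fragmented nuclei, and pyknosed cells into mitotic or apoptotic.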

[1] = 12 h, 1 µM, compound concentration 1 uM, replicate 1
[2] = 12 h, 1 µM, compound concentration 1 uM, replicate 2
[3] = 12 h, 10 µM, compound concentration 10 uM, replicate 1
[4] = 12 h, 10 µM, compound concentration 10 uM, replicate 2
[5] = 24 h, 1 µM, compound concentration 1 uM, replicate 1
[6] = 24 h, 1 µM, compound concentration 1 uM, replicate 2
[7] = 24 h, 10 µM, compound concentration 10 uM, replicate 1
[8] = 24 h, 10 µM, compound concentration 10 uM, replicate 2
[9] = 48 h, 1 µM, compound concentration 1 uM, replicate 1
[10] = 48 h, 1 µM, compound concentration 1 uM, replicate 2
[11] = 48 h, 10 µM, compound concentration 10 uM, replicate 1
[12] = 48 h, 10 µM, compound concentration 10 uM, replicate 2

Structure (SMILES): COc1cc(N2CCN(C)CC2)ccc1Nc1ncc2c(n1)N(C)c1ccccc1C(=O)N2C
- Population Apoptotic (%) [1]: 46%
- Population Fragmented Nuclei (%) [1]: 8%
- Population Healthy Nuclei (%) [1]: 45%
- Population Hoechst High Intensity Objects (%) [1]: 6%
- Population Membrane Permeable-Phenotype (%) [1]: 1%
- Population Mitochondria Different-Phenotype (%) [1]: 90%
- Population Mitotic Cells (%) [1]: 53%
- Population Normal (%) [1]: 93%
- Population Pyknosed Nuclei (%) [1]: 45%
- Population Tubulin-Different-Phenotype (%) [1]: 40%
- Total Cell Count [1]: 359
- Population Apoptotic (%) [2]: 18%
- Population Fragmented Nuclei (%) [2]: 3%
- Population Healthy Nuclei (%) [2]: 37%
- Population Hoechst High Intensity Objects (%) [2]: 3%
- Population Membrane Permeable-Phenotype (%) [2]: 6%
- Population Mitochondria Different-Phenotype (%) [2]: 42%
- Population Mitotic Cells (%) [2]: 82%
- Population Normal (%) [2]: 96%
- Population Pyknosed Nuclei (%) [2]: 58%
- Population Tubulin-Different-Phenotype (%) [2]: 23%
- Total Cell Count [2]: 176
- Population Apoptotic (%) [3]: 62%
- Population Fragmented Nuclei (%) [3]: 12%
- Population Healthy Nuclei (%) [3]: 17%
- Population Hoechst High Intensity Objects (%) [3]: 13%
- Population Membrane Permeable-Phenotype (%) [3]: 23%
- Population Mitochondria Different-Phenotype (%) [3]: 92%
- Population Mitotic Cells (%) [3]: 37%
- Population Normal (%) [3]: 86%
- Population Pyknosed Nuclei (%) [3]: 70%
- Population Tubulin-Different-Phenotype (%) [3]: 84%
- Total Cell Count [3]: 172
- Population Apoptotic (%) [4]: 58%
- Population Fragmented Nuclei (%) [4]: 8%
- Population Healthy Nuclei (%) [4]: 15%
- Population Hoechst High Intensity Objects (%) [4]: 6%
- Population Membrane Permeable-Phenotype (%) [4]: 7%
- Population Mitochondria Different-Phenotype (%) [4]: 96%
- Population Mitotic Cells (%) [4]: 41%
- Population Normal (%) [4]: 93%
- Population Pyknosed Nuclei (%) [4]: 76%
- Population Tubulin-Different-Phenotype (%) [4]: 100%
- Total Cell Count [4]: 190
- Population Apoptotic (%) [5]: 38%
- Population Fragmented Nuclei (%) [5]: 4%
- Population Healthy Nuclei (%) [5]: 58%
- Population Hoechst High Intensity Objects (%) [5]: 6%
- Population Membrane Permeable-Phenotype (%) [5]: 1%
- Population Mitochondria Different-Phenotype (%) [5]: 75%
- Population Mitotic Cells (%) [5]: 61%
- Population Normal (%) [5]: 93%
- Population Pyknosed Nuclei (%) [5]: 37%
- Population Tubulin-Different-Phenotype (%) [5]: 26%
- Total Cell Count [5]: 423
- Population Apoptotic (%) [6]: 9%
- Population Fragmented Nuclei (%) [6]: 5%
- Population Healthy Nuclei (%) [6]: 48%
- Population Hoechst High Intensity Objects (%) [6]: 2%
- Population Membrane Permeable-Phenotype (%) [6]: 7%
- Population Mitochondria Different-Phenotype (%) [6]: 40%
- Population Mitotic Cells (%) [6]: 90%
- Population Normal (%) [6]: 97%
- Population Pyknosed Nuclei (%) [6]: 45%
- Population Tubulin-Different-Phenotype (%) [6]: 22%
- Total Cell Count [6]: 225
- Population Apoptotic (%) [7]: 69%
- Population Fragmented Nuclei (%) [7]: 9%
- Population Healthy Nuclei (%) [7]: 19%
- Population Hoechst High Intensity Objects (%) [7]: 10%
- Population Membrane Permeable-Phenotype (%) [7]: 13%
- Population Mitochondria Different-Phenotype (%) [7]: 96%
- Population Mitotic Cells (%) [7]: 30%
- Population Normal (%) [7]: 89%
- Population Pyknosed Nuclei (%) [7]: 71%
- Population Tubulin-Different-Phenotype (%) [7]: 93%
- Total Cell Count [7]: 170
- Population Apoptotic (%) [8]: 76%
- Population Fragmented Nuclei (%) [8]: 7%
- Population Healthy Nuclei (%) [8]: 20%
- Population Hoechst High Intensity Objects (%) [8]: 5%
- Population Membrane Permeable-Phenotype (%) [8]: 2%
- Population Mitochondria Different-Phenotype (%) [8]: 94%
- Population Mitotic Cells (%) [8]: 23%
- Population Normal (%) [8]: 94%
- Population Pyknosed Nuclei (%) [8]: 72%
- Population Tubulin-Different-Phenotype (%) [8]: 97%
- Total Cell Count [8]: 195
- Population Apoptotic (%) [9]: 36%
- Population Fragmented Nuclei (%) [9]: 8%
- Population Healthy Nuclei (%) [9]: 71%
- Population Hoechst High Intensity Objects (%) [9]: 8%
- Population Membrane Permeable-Phenotype (%) [9]: 1%
- Population Mitochondria Different-Phenotype (%) [9]: 23%
- Population Mitotic Cells (%) [9]: 63%
- Population Normal (%) [9]: 91%
- Population Pyknosed Nuclei (%) [9]: 19%
- Population Tubulin-Different-Phenotype (%) [9]: 11%
- Total Cell Count [9]: 613
- Population Apoptotic (%) [10]: 18%
- Population Fragmented Nuclei (%) [10]: 6%
- Population Healthy Nuclei (%) [10]: 72%
- Population Hoechst High Intensity Objects (%) [10]: 2%
- Population Membrane Permeable-Phenotype (%) [10]: 6%
- Population Mitochondria Different-Phenotype (%) [10]: 7%
- Population Mitotic Cells (%) [10]: 81%
- Population Normal (%) [10]: 97%
- Population Pyknosed Nuclei (%) [10]: 20%
- Population Tubulin-Different-Phenotype (%) [10]: 16%
- Total Cell Count [10]: 357
- Population Apoptotic (%) [11]: 69%
- Population Fragmented Nuclei (%) [11]: 16%
- Population Healthy Nuclei (%) [11]: 33%
- Population Hoechst High Intensity Objects (%) [11]: 15%
- Population Membrane Permeable-Phenotype (%) [11]: 3%
- Population Mitochondria Different-Phenotype (%) [11]: 100%
- Population Mitotic Cells (%) [11]: 30%
- Population Normal (%) [11]: 84%
- Population Pyknosed Nuclei (%) [11]: 49%
- Population Tubulin-Different-Phenotype (%) [11]: 91%
- Total Cell Count [11]: 210
- Population Apoptotic (%) [12]: 70%
- Population Fragmented Nuclei (%) [12]: 11%
- Population Healthy Nuclei (%) [12]: 28%
- Population Hoechst High Intensity Objects (%) [12]: 10%
- Population Membrane Permeable-Phenotype (%) [12]: 1%
- Population Mitochondria Different-Phenotype (%) [12]: 96%
- Population Mitotic Cells (%) [12]: 29%
- Population Normal (%) [12]: 89%
- Population Pyknosed Nuclei (%) [12]: 59%
- Population Tubulin-Different-Phenotype (%) [12]: 94%
- Total Cell Count [12]: 211

Reference: ChEMBL document CHEMBL4689842, “EUbOPEN Chemogenomics Library wave 1” (2021)
